Measurements from ChEMBL document CHEMBL3244174, “Synthesis and biological activity of some new furan quaternary salts” (J Med Chem, 1977).
The source made the active and inactive calls. The rule behind the calls is not given here.

Legend:
[1] = test system: Trichophyton mentagrophytes; assay: Antifungal activity against Trichophyton mentagrophytes A-280 USPHS assessed as growth inhibition by agar dilution method; format: functional
Staphylococcus aureus = assay: Antibacterial activity against Staphylococcus aureus ATCC 6538 assessed as growth inhibition after 24 hrs by dilution tube method; format: functional; settings: ATCC 6538, 24 h
Method in brief: (§1)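 Broth tube dilution in Tryptone Soya Broth, duplicate tubes at each concentration. MIC (μg/ml) was the highest dilution preventing visible growth. Nitrofurantoin run under the same conditions.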

[2] = test system: Mycobacterium tuberculosis; assay: Antibacterial activity against Mycobacterium tuberculosis H37Rv assessed as growth inhibition by serial dilution method; format: functional
Method in brief: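 M. tuberculosis H37Rv maintained on Lowenstein–Jensen medium; tested in Youman's medium by serial dilution.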

Cryptococcus neoformans = assay: Antifungal activity against Cryptococcus neoformans 103 assessed as growth inhibition by agar dilution method; format: functional
[3] = test system: Agrobacterium tumefaciens; assay: Antibacterial activity against Agrobacterium tumefaciens NRRL B-36 assessed as growth inhibition after 24 hrs by dilution tube method; format: functional; settings: NRRL B-36, 24 h; method in brief: as §1
Salmonella typhi = assay: Antibacterial activity against Salmonella typhi 115 assessed as growth inhibition after 24 hrs by dilution tube method; format: functional, Salmonella enterica subsp. enterica serovar Typhi; settings: Salmonella enterica, 115, 24 h
Method in brief: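 Dilution tube method in Tryptone Soya Broth; MIC (μg/ml) taken as highest dilution preventing visible growth; duplicates at every concentration; nitrofurantoin reference run under same conditions.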

Histoplasma capsulatum = assay: Antifungal activity against Histoplasma capsulatum RNSH Hi-70 1/2 assessed as growth inhibition by agar dilution method; format: functional
Microsporum canis = assay: Antifungal activity against Microsporum canis VM-200 USPHS assessed as growth inhibition by agar dilution method; format: functional
[4] = Acute toxicity in ip dosed mouse; format: organism-based; settings: in vivo
Method in brief: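 Mice dosed intraperitoneally; LD50 determined.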

Trichophyton rubrum = assay: Antifungal activity against Trichophyton rubrum 252 CSTM assessed as growth inhibition by agar dilution method; format: functional
Candida albicans = assay: Antifungal activity against Candida albicans SKF 2270 assessed as growth inhibition by agar dilution method; format: functional
[5] = test system: Nippostrongylus brasiliensis; assay: Anthelmintic activity against larvae stage of Nippostrongylus brasiliensis infected in rat assessed as decrease in worm load at 250 mg/kg, po administered on day 8 post infection; format: functional, organism-based; design: dose 250 mg/kg
Method in brief: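 Young male rats (25–30 g, University of Freiburg strain), 3 per compound, infected with 500 infective larvae; single 250 mg/kg oral dose on day 8. Worm loads of treated and control groups compared; 90% deparasitization taken as active. Whitlock–Bliss technique as modified by Steward.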

Klebsiella pneumoniae = assay: Antibacterial activity against Klebsiella pneumoniae ATCC 10031 assessed as growth inhibition after 24 hrs by dilution tube method; format: functional; settings: ATCC 10031, 24 h; method in brief: as §1
Escherichia coli = assay: Antibacterial activity against Escherichia coli 114 assessed as growth inhibition after 24 hrs by dilution tube method; format: functional; settings: Escherichia coli, 114, 24 h; method in brief: as §1
Rodentolepis nana = assay: Anthelmintic activity against viable ova stage of Hymenolepis nana infected in rat assessed as decrease in intestinal worm load at 250 mg/kg, po measured on day 3; format: functional, organism-based; design: dose 250 mg/kg
Method in brief: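 Young male rats (25–30 g, University of Freiburg strain) infected with 200 viable ova, then given a single 250 mg/kg oral dose. Worms from each rat's small intestine collected and scored on day 3. A mean score of 0–10% of control taken as active.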

Nannizzia gypsea = assay: Antifungal activity against Microsporum gypseum 153 CSTM assessed as growth inhibition by agar dilution method; format: functional
Pseudomonas aeruginosa = assay: Antibacterial activity against Pseudomonas aeruginosa ATCC 10145 assessed as growth inhibition after 24 hrs by dilution tube method; format: functional; settings: ATCC 10145, 24 h; method in brief: as §1
Enterococcus faecalis = assay: Antibacterial activity against Streptococcus faecalis ATCC 10541 assessed as growth inhibition after 24 hrs by dilution tube method; format: functional; settings: ATCC 10541, 24 h; method in brief: as §1

| SMILES | MIC [1] [µg/mL] | MIC (Staphylococcus aureus) [µg/mL] | MIC [2] [µg/mL] | MIC (Cryptococcus neoformans) [µg/mL] | MIC [3] [µg/mL] | MIC (Salmonella typhi) [µg/mL] | MIC (Histoplasma capsulatum) [µg/mL] | MIC (Microsporum canis) [µg/mL] | LD50 [4] [mg/kg] | MIC (Trichophyton rubrum) [µg/mL] | MIC (Candida albicans) [µg/mL] | Activity [5] | MIC (Klebsiella pneumoniae) [µg/mL] | MIC (Escherichia coli) [µg/mL] | Activity (Rodentolepis nana) | MIC (Nannizzia gypsea) [µg/mL] | MIC (Pseudomonas aeruginosa) [µg/mL] | MIC (Enterococcus faecalis) [µg/mL] |
| --- | --- | --- | --- | --- | --- | --- | --- | --- | --- | --- | --- | --- | --- | --- | --- | --- | --- | --- |
| C[N+](C)(CCCCCCOc1c(Br)cc(Br)cc1Br)Cc1ccc([N+](=O)[O-])o1.[Br-] | > 200 | 10 | 10 | 100 | 25 | 100 | 25 | 100 | 75 | 100 | > 200 | inactive | 5 | 200 | inactive | 100 | 2.5 | 25 |
| Cc1cc(OCCCCC[N+](C)(C)Cc2ccc(Br)o2)c(C(C)C)cc1Cl.[Br-] | 100 | 2.5 | 10 | 10 | 10 | 50 | 100 | 100 | 37.5 | > 200 | > 200 | inactive | 2.5 | 100 | inactive | > 200 | 2.5 | 5 |
| Cc1cc(OCCCCC[N+](C)(C)Cc2ccc([N+](=O)[O-])o2)c(C(C)C)cc1Cl.[Br-] | > 200 | 10 | 5 | 25 | 25 | 50 | 100 | 100 | 50 | 100 | > 200 | inactive | 2.5 | > 200 | inactive | 100 | 2.5 | 10 |
| C[N+](C)(CCCCCCOc1c(Br)cc(Br)cc1Br)Cc1ccc(Br)o1.[Br-] | > 200 | 2 | 10 | 25 | 7.5 | 50 | 25 | 100 | 25 | > 200 | > 200 | inactive | 1.5 | 100 | inactive | > 200 | 1.5 | 5 |
| C[N+](C)(CCCCCOc1c(Br)cc(Br)cc1Br)Cc1ccc(Br)o1.[Br-] | > 200 | 2 | 10 | 25 | 25 | 50 | 100 | > 200 | 25 | > 200 | > 200 | inactive | 1.5 | 100 | inactive | > 200 | 2 | 7.5 |
| C[N+](C)(CCCCCCCCOc1c(Br)cc(Br)cc1Br)Cc1ccc(Br)o1.[Br-] | > 200 | 3 | 50 | 4 | 7.5 | > 200 | > 200 | > 200 |  | > 200 | > 200 |  | 4 | > 200 |  | > 200 | 2 | 4 |
| C[N+](C)(CCCCCCCCCCCCCCOc1c(Br)cc(Br)cc1Br)Cc1ccc(Br)o1.Cc1ccc(S(=O)(=O)[O-])cc1 | > 200 | 100 | 200 | 200 | 200 | 200 | > 200 | 200 |  | > 200 | > 200 |  | 100 | > 200 |  | > 200 | 50 | 100 |
